Data taken from ChEMBL document CHEMBL1145129, “Design, synthesis, and anticancer properties of 4,4'-dihydroxybenzophenone-2,4-dinitrophenylhydrazone and analogues” (J Med Chem, 2003).
Converted amounts (≈) assume the structure as drawn.

Columns and labels:
Melanoma tumor cell line [1] = assay: In vitro cytotoxicity against Human melanoma tumor cells.; type: functional, cell-based
Method in brief: (§1)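 Fresh surgical human tumor specimens minced to ≤0.1 mm fragments in RPMI-1640 with 10% FBS, streptomycin and penicillin (10⁶–10⁸ cells/mL), explanted into slide flasks. Exposed 24 h at 37 °C, 5% CO₂, to test agent 0.1–20 μg/mL (≥5 doses over 3 logs), in duplicate. Washed, recultured 7–14 days, fixed, HPF cell counts vs control; IC50 (SD) from percent growth.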

Homo sapiens [2] = species on record: Homo sapiens; assay: In vitro cytotoxicity in Human ovary tumor cells; type: functional; conditions: Female gonad; method in brief: as §1
Colon carcinoma cell = assay: In vitro cytotoxicity was tested in human colon tumor cells; type: functional, cell-based; method in brief: as §1
[3] = In vitro cytotoxicity in Human breast tumor cells; type: functional, cell-based; method in brief: as §1
Homo sapiens [4] = species on record: Homo sapiens; assay: In vitro cytotoxicity against Human lung tumor cells.; type: functional; method in brief: as §1
Melanoma tumor cell line [5] = assay: In vitro cytotoxicity against Human melanoma tumor cells; Not available.; type: functional, cell-based; method in brief: as §1
Homo sapiens [6] = species on record: Homo sapiens; assay: In vitro cytotoxicity against Human lung tumor cells; Not available.; type: functional; method in brief: as §1

Row | Structure (SMILES) | IC50 (Melanoma tumor cell line [1]) | IC50 (Homo sapiens [2]) | IC50 (Colon carcinoma cell) | IC50 [3] | IC50 (Homo sapiens [4]) | IC50 (Melanoma tumor cell line [5]) | IC50 (Homo sapiens [6])
1 | O=[N+]([O-])c1ccc(/N=N/c2c3ccccc3c(O)c3c(O)c(O)ccc23)c([N+](=O)[O-])c1 | > 5 µg/mL | > 10 µg/mL | 0.25 µg/mL (≈ 0.595 µM) | 0.007 µg/mL (≈ 0.0167 µM) | > 10 µg/mL |  | 
2 | CC(=O)Oc1ccc(C(=NNc2ccc([N+](=O)[O-])cc2[N+](=O)[O-])c2ccc(OC(C)=O)cc2)cc1 | > 10 µg/mL | > 10 µg/mL | > 10 µg/mL |  | > 10 µg/mL |  | 
3 | CC(=O)c1ccc2c(c1)/C(=N\Nc1ccc([N+](=O)[O-])cc1[N+](=O)[O-])c1ccc(C(C)=O)cc1-2 | 0.5 µg/mL (≈ 1.13 µM) | 0.9 µg/mL (≈ 2.03 µM) | 0.7 µg/mL (≈ 1.58 µM) | > 5 µg/mL | > 5 µg/mL |  | 
4 | Nc1ccc2c(NNc3ccc([N+](=O)[O-])cc3[N+](=O)[O-])c3cc(N)ccc3c(/N=N/c3ccc([N+](=O)[O-])cc3[N+](=O)[O-])c2c1 |  | > 5 µg/mL | > 5 µg/mL | > 5 µg/mL |  | Not Active | Not Active
5 | O=[N+]([O-])c1ccc(N/N=C2\c3ccccc3-c3cccc(O)c32)c([N+](=O)[O-])c1 |  |  | > 5 µg/mL | 7.5 µg/mL (≈ 19.9 µM) |  | Not Active | Not Active
6 | CC(=O)Oc1cccc2c1-c1nn(-c3ccccc3)c(=O)c3cccc(c13)C2=O |  | > 10 µg/mL |  | > 5 µg/mL |  | Not Active | Not Active
7 | CN(C)c1ccc(C(=NNc2ccc([N+](=O)[O-])cc2[N+](=O)[O-])c2ccc(N(C)C)cc2)cc1 | 5 µg/mL (≈ 11.1 µM) |  | 10 µg/mL (≈ 22.3 µM) | 4.2 µg/mL (≈ 9.36 µM) |  |  | Not Active
8 | O=[N+]([O-])c1ccc(NN=c2c3ccccc3oc3ccccc23)c([N+](=O)[O-])c1 | > 10 µg/mL | 0.05 µg/mL (≈ 0.133 µM) | 0.05 µg/mL (≈ 0.133 µM) | 0.04 µg/mL (≈ 0.106 µM) | > 10 µg/mL |  | 
9 | O=[N+]([O-])c1ccc(NN=C2c3cc(O)ccc3-c3ccc(O)cc32)c([N+](=O)[O-])c1 | 4.1 µg/mL (≈ 10.5 µM) | 0.08 µg/mL (≈ 0.204 µM) | 0.06 µg/mL (≈ 0.153 µM) | 0.05 µg/mL (≈ 0.127 µM) | > 10 µg/mL |  | 
10 | Nc1ccc2c(/N=N/c3ccc([N+](=O)[O-])cc3[N+](=O)[O-])c3ccccc3c(O)c2c1N |  | 6 µg/mL (≈ 14.3 µM) | 5 µg/mL (≈ 12 µM) | 5 µg/mL (≈ 12 µM) |  | Not Active | Not Active
11 | O=[N+]([O-])c1ccc(NN=c2c3ccccc3[s+]([O-])c3ccccc23)c([N+](=O)[O-])c1 (stereo not drawn) | > 10 µg/mL | > 10 µg/mL | > 10 µg/mL | > 10 µg/mL | > 10 µg/mL |  | 
12 | CC(=O)Nc1ccc(C(=NNc2ccc([N+](=O)[O-])cc2[N+](=O)[O-])c2ccc(NC(C)=O)cc2)cc1 | > 10 µg/mL | > 10 µg/mL | > 10 µg/mL | > 10 µg/mL |  |  | Not Active
13 | O=[N+]([O-])c1ccc(/N=N/c2c3ccccc3c3c4c(cccc24)NN3)c([N+](=O)[O-])c1 |  | > 5 µg/mL | > 5 µg/mL | > 5 µg/mL |  | Not Active | Not Active
14 | O=[N+]([O-])c1ccc(N(Cc2ccccc2)N=c2c3ccccc3oc3ccccc23)c([N+](=O)[O-])c1 | > 10 µg/mL | > 10 µg/mL |  | > 10 µg/mL |  |  | Not Active
15 | C/C(=N\Nc1ccc([N+](=O)[O-])cc1)c1ccc(O)cc1 |  | 6 µg/mL (≈ 22.1 µM) |  | 5 µg/mL (≈ 18.4 µM) |  | Not Active | Not Active
16 | Nc1ccc(/C(=N/Nc2ccc([N+](=O)[O-])cc2[N+](=O)[O-])c2ccccc2N)cc1 | 6 µg/mL (≈ 15.3 µM) | 2 µg/mL (≈ 5.1 µM) | 8 µg/mL (≈ 20.4 µM) | 0.7 µg/mL (≈ 1.78 µM) |  |  | Not Active
17 | CCN(CC)c1ccc(C(=NNc2ccc([N+](=O)[O-])cc2[N+](=O)[O-])c2ccc(N(CC)CC)cc2)cc1 | 5 µg/mL (≈ 9.91 µM) |  | > 10 µg/mL | > 7 µg/mL |  |  | Not Active
18 | CC(=O)Oc1cccc2c(/N=N/c3ccc([N+](=O)[O-])cc3[N+](=O)[O-])c3cccc(O)c3c(O)c12 | 0.097 µg/mL (≈ 0.21 µM) | 0.4 µg/mL (≈ 0.865 µM) | 0.03 µg/mL (≈ 0.0649 µM) | 0.05 µg/mL (≈ 0.108 µM) |  |  | Not Active
